Calls of active or inactive are those of the source. The rule behind the calls is not given here.
Assays:
[1] = molecular target: T1, NAD-dependent protein deacetylase sirtuin-3, mitochondrial (Homo sapiens, UniProt Q9NTG7); test: Inhibition of human recombinant SIRT3 using fluorescent peptide substrate by fluorescent assay
T1 sequence (Q9NTG7 whole entry): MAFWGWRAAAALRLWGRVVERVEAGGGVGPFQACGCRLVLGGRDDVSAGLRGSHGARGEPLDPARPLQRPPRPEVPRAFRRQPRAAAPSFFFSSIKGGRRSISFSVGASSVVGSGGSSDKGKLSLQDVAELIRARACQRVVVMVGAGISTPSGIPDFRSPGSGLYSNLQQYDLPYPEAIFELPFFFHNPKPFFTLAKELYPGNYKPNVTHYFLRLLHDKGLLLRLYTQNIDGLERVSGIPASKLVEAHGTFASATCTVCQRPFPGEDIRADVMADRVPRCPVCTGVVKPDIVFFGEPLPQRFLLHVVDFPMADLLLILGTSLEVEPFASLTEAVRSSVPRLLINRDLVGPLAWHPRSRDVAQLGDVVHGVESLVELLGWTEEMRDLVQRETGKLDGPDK

[2] = molecular target: T2, NAD-dependent protein deacetylase sirtuin-2 (Homo sapiens, UniProt Q8IXJ6); test: Inhibition of human recombinant SIRT2 using fluorescent peptide substrate by fluorescent assay
T2 sequence (Q8IXJ6 whole entry): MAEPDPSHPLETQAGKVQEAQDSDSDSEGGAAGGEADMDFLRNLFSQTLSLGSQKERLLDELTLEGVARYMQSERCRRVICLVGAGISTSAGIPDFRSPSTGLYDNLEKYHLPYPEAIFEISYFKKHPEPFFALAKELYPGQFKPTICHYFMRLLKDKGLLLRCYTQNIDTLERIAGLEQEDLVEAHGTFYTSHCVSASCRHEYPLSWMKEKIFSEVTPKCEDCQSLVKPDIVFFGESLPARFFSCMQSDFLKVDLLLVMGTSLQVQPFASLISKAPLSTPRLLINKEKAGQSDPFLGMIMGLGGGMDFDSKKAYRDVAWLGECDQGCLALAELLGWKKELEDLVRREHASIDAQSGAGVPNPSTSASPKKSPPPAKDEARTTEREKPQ
Method in brief: (§1)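 Recombinant human SIRT1 or SIRT2 tested in an in vitro fluorometric deacetylation assay. Dose-response inhibition profiles were run, and IC50 was calculated from them.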

[3] = molecular target: T3, NAD-dependent protein deacetylase sirtuin-1 (Homo sapiens, UniProt Q96EB6); test: Inhibition of human recombinant SIRT1 using fluorescent peptide substrate by fluorescent assay; method in brief: as §1
T3 sequence (Q96EB6 whole entry): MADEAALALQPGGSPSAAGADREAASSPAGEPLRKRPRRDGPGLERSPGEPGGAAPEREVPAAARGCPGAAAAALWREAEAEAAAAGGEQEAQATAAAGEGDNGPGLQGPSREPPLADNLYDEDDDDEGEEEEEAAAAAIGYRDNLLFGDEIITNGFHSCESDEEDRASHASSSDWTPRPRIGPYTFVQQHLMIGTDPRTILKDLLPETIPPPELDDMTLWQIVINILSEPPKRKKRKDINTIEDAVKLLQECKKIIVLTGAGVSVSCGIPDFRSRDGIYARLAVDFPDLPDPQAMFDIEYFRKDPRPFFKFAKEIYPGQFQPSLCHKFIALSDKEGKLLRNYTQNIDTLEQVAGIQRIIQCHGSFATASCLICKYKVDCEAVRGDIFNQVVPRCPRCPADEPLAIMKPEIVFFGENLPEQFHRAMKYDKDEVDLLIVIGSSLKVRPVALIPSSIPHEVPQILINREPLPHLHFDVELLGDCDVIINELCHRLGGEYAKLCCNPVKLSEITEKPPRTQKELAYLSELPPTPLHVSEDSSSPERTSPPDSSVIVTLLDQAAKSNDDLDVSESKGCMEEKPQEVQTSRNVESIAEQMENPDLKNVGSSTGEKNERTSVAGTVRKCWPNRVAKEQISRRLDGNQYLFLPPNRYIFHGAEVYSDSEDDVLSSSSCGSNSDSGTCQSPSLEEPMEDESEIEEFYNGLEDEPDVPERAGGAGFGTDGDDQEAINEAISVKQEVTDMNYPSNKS

Midbrain = test: Protection of dopaminergic cell death in rat embryo midbrain transduced with lentivirus encoding alphaSyn-A53T mutant assessed as tyrosine hydroxylase positive cells; type: functional, tissue-based
Method in brief: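 Primary midbrain cultures transduced with α-SynA53T lentivirus (multiplicity of infection = 5) in the presence of vehicle (DMSO) or increasing compound concentrations. Untransduced DMSO-treated (0.2%, v/v) cells served as control. Stained for MAP2 and TH; viability = percentage of MAP2-positive cells also TH-positive. Means ± SEM, N > 3; one-way ANOVA with Dunnett's post hoc test versus α-SynA53T alone.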

Drosophila = test: Protective effect against alphaSyn mediated toxicity in wild-type transgenic Drosophila expressing elav-GAL4; UAS-synWT assessed as rescue of dorsomedial neurons after drug administration for the first 20 days of adult life; type: functional, organism-based
Method in brief: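 Transgenic α-Syn flies were fed compound at 250, 500 or 1000 μM, or DMSO, for the first 20 days of adult life. TH-positive dopamine neurons in the dorsomedial cluster were then assessed in 20-day-old flies. Significance was set at P < 0.01.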

Structure (SMILES) | IC50 [1] | IC50 [2] | IC50 [3] | Activity (Midbrain) | Activity (Drosophila)
N#C/C(=C\c1ccc(-c2ccccc2Cl)o1)C(=O)Nc1cccc2cccnc12 | > 50 µM | > 50 µM | – | – | –
O=C(c1ccc(Cl)cc1)N1CCN(c2ccc([N+](=O)[O-])c3ncccc23)CC1 | > 50 µM | 35 µM | > 50 µM | Active | –
N#C/C(=C\c1ccc(-c2cc(Cl)ccc2Cl)o1)C(=O)Nc1cccc2ncccc12 | – | – | > 50 µM | Active | Dose-dependent effect
N#C/C(=C\c1ccc(-c2cccc(C(F)(F)F)c2)o1)C(=O)Nc1cccc2ncccc12 | > 50 µM | 6 µM | > 50 µM | – | –

More lines, main results first:

IC50 [1] | IC50 [2] | IC50 [3] | Structure (SMILES) | Activity (Midbrain) | Activity (Drosophila)
> 50 µM | > 50 µM | > 50 µM | N#C/C(=C\c1ccc(-c2cccc(C(F)(F)F)c2)o1)C(=O)Nc1cccc2cccnc12 | – | –
> 50 µM | 5.5 µM | – | N#C/C(=C\c1ccc(-c2ccccc2Cl)o1)C(=O)Nc1cccc2ncccc12 | – | –
> 5 µM | > 50 µM | – | N#C/C(=C\c1ccc(-c2cc(Cl)ccc2Cl)o1)C(=O)Nc1cccc2cccnc12 | – | –
> 50 µM | > 10 µM | > 50 µM | N#C/C(=C\c1ccc(-c2cccc(Cl)c2Cl)o1)C(=O)Nc1cccc2ncccc12 | – | –
> 50 µM | > 50 µM | > 50 µM | N#C/C(=C\c1ccc(-c2cccc(Cl)c2Cl)o1)C(=O)Nc1cccc2cccnc12 | – | –
